Calls of active or inactive are those of the source. The rule behind the calls is not given here.
Columns and labels:
[1] = Antiproliferative activity in human HuTu 80 cells assessed as cell viability after 72 hrs by MTT assay; assay type: functional, cell-based, HuTu80
In short: (§1)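 Each line was grown in its own medium: DMEM for HuTu-80, EMEM/NEAA for MCF-7, EMEM/F12 for SKNBE, DMEM/F12 with 5% FBS for T84, Leibovitz's for the SW lines. Cells were seeded, left 24 h, then exposed to graded concentrations for 72 h. MTT was given 2 h, absorbance read at 570 nm. IC50 is 50% absorbance inhibition versus control, from dose-response curves; mean ± SD of ≥3 independent experiments, each in triplicate.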

[2] = Antiproliferative activity in human renal cancer cells; assay type: functional, cell-based; details: Cancer cell lines
[3] = system: HeLa; assay: Antiproliferative activity in human HeLa cells assessed as cell viability at 10 uM after 48 hrs by MTT assay; assay type: functional, cell-based
In short: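 HeLa cells were kept in DMEM with 10% FBS at 37 °C, 5% CO2. They were seeded, left 24 h, then given 10 μM compound for 48 h. MTT was added for 2 h at 37 °C, formazan solubilized, absorbance read at 570 nm, and viability compared with control cells.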

[4] = Antiproliferative activity in human SK-N-BE cells assessed as cell viability after 72 hrs by MTT assay; assay type: functional, cell-based; in short: as §1
[5] = system: SW-620; assay: Antiproliferative activity in human SW620 cells assessed as cell viability after 72 hrs by MTT assay; assay type: functional, cell-based; in short: as §1
[6] = system: SW480; assay: Antiproliferative activity in human SW480 cells assessed as cell viability after 72 hrs by MTT assay; assay type: functional, cell-based; in short: as §1
[7] = system: MCF7; assay: Antiproliferative activity in human MCF7 cells assessed as cell viability after 72 hrs by MTT assay; assay type: functional, cell-based; in short: as §1
[8] = target: Tubulin (Sus scrofa, UniProt P02554+P02550); assay: Inhibition of porcine brain tubulin polymerization after 30 mins by spectrophotometry
In short: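 Porcine brain tubulin at 2.5 mg/mL was used in 80 mM PIPES pH 6.9, 1 mM MgCl2, 2 mM EGTA, 10% glycerol, with 1 mM GTP and graded compound (0.2% DMSO vehicle). Turbidity was followed at 340 nm, 37 °C.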

[9] = system: T84; assay: Antiproliferative activity in human T84 cells assessed as cell viability after 72 hrs by MTT assay; assay type: functional, cell-based; in short: as §1
[10] = Antiproliferative activity in human CCD-841-CoN cells assessed as cell viability at 10 uM after 72 hrs by MTT assay; assay type: cell-based
In short: (§2)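 Normal cells (CCD841CoN in EMEM/NEAA with 10% FBS; FHs74 in DMEM with 10% FBS, EGF 30 ng/mL, insulin 10 μg/mL) were seeded and grown for 24 h at 37 °C, 5% CO2, then given compound at 10 μM. Viability was read by MTT: 2 h at 37 °C, formazan solubilized, absorbance at 570 nm.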

[11] = Antiproliferative activity in human FHs74 cells assessed as cell viability at 10 uM after 72 hrs by MTT assay; assay type: cell-based; in short: as §2
[12] = system: SW48; assay: Antiproliferative activity in human SW48 cells assessed as cell viability after 72 hrs by MTT assay; assay type: functional, cell-based; in short: as §1
[13] = target: T1, AMP-activated protein kinase, AMPK (Homo sapiens) (UniProt P54646+O43741+P54619+Q9UGJ0+Q9Y478+Q13131+Q9UGI9); assay: Induction of AMPK-mediated raptor phosphorylation at ser792 residue in human […] cells at 30 nM after 24 hrs by Western blot analysis; assay type: cell-based
In short: (§3)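 HuTu-80 cells were exposed to 30 nM compound for 24 h, with 0.1% DMSO as vehicle. pT172-AMPK and pS792-Raptor were blotted from total RIPA extracts with vinculin for loading. pS15-p53 and total p53 were blotted from nuclear extracts with fibrillarin as nuclear control.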

[14] = Cell cycle arrest in human HuTu 80 cells assessed as accumulation at G2/M phase at 30 nM after 48 to 72 hrs by propidium iodide-based flow cytometry; assay type: functional; details: HuTu80
In short: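 HuTu-80 cells were exposed to 30 nM compound for 48 and 72 h, with 0.1% DMSO as vehicle. Cells were trypsinized, washed in PBS, fixed in 75% ethanol at 4 °C and stained with propidium iodide. DNA content was measured by flow cytometry.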

[15] = Cell cycle arrest in human HuTu 80 cells assessed as […] at sub-G1 phase at 30 nM by propidium iodide-based flow cytometry; assay type: functional; details: HuTu80, TDE = time-dependent effect
[16] = Cell cycle arrest in human HuTu 80 cells assessed as […] at sub-G1 phase at 30 nM after 72 hrs by propidium iodide-based flow cytometry (reference value: 4.3 %); assay type: functional; design: scale not given: the % may be the effect or the level left; details: HuTu80
[17] = target: T1, AMP-activated protein kinase, AMPK (Homo sapiens); assay: Induction of AMPK-mediated p53 pser15 accumulation in human […] cells at 30 nM after 24 hrs by Western blot analysis; assay type: cell-based; in short: as §3
[18] = system: HuTu80; assay: Induction of apoptosis in human HuTu 80 cells assessed as PARP cleavage at 30 nM after 24 hrs by Western blot analysis
[19] = system: HuTu80; assay: Induction of apoptosis in human HuTu 80 cells assessed as caspase-3 cleavage at 30 nM after 24 hrs by Western blot analysis
[20] = target: T1, AMP-activated protein kinase, AMPK (Homo sapiens); assay: Induction of AMPK phosphorylation at Thr172 residue in human […] cells at 30 nM after 24 hrs by Western blot analysis; assay type: cell-based; in short: as §3
[21] = system: HuTu 18; assay: Effect on AKT phosphorylation at ser473 in human […] cells at 30 nM after 24 hrs by Western blot analysis; assay type: cell-based
In short: (§4)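 HuTu-80 cells were exposed to 30 nM compound for 24 h, with 0.1% DMSO as vehicle. They were then mock treated or stimulated with 10 μg/mL insulin for 10 min. Total RIPA extracts were probed by Western blot for pS473-Akt and total Akt, with vinculin as loading control.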

[22] = target: T1, AMP-activated protein kinase, AMPK (Homo sapiens); assay: Induction of AMPK phosphorylation at Thr172 residue in human SW48 cells at 30 nM after 16 hrs by Western blot analysis; assay type: cell-based
In short: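 SW48 cells were exposed to 30 nM compound for 16 h, with 0.1% DMSO as vehicle. Total RIPA lysates (with protease and phosphatase inhibitors) were blotted for pT172-AMPK and total AMPK.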

[23] = target: T1, AMP-activated protein kinase, AMPK (Homo sapiens); assay: Induction of AMPK-mediated p53 phosphorylation at ser15 residue in human […] cells at 30 nM after 24 hrs by Western blot analysis; assay type: cell-based; in short: as §3
[24] = system: HuTu 18; assay: Effect on AKT phosphorylation at ser473 in insulin-stimulated human […] cells at 30 nM after 24 hrs by Western blot analysis; assay type: cell-based; in short: as §4
[25] = Cell cycle arrest in human HuTu 80 cells assessed as accumulation at sub-G1 phase at 30 nM after 48 hrs by propidium iodide-based flow cytometry (reference value: 3.3 %); details: HuTu80

COc1ccc([C@@H]2[C@H](O)C(=O)N2c2cc(OC)c(OC)c(OC)c2)cc1[N+](=O)[O-]
IC50 ([1]; Homo sapiens, HuTu80, 72 h): 529 nM
IC50 [2]: 29.2 nM

COc1ccc([C@@H]2[C@H](O)C(=O)N2c2cc(OC)c(OC)c(OC)c2)cc1N
IC50 ([1]; Homo sapiens, HuTu80, 72 h): 101 nM

COc1ccc([C@@H]2[C@H](O)C(=O)N2c2cc(OC)cc(OC)c2)cc1 (racemic)
IC50 ([1]; Homo sapiens, HuTu80, 72 h): 125 nM
Activity [3]: Active

COc1ccc([C@H]2[C@H](O)C(=O)N2c2cc(OC)cc(OC)c2)cc1 (racemic) [listing 1 of 2 here]
IC50 ([4]; sk-n-be): 2.25 nM
IC50 ([1]; hutu80): 9.05 nM
IC50 ([5]; Homo sapiens, SW-620, 72 h): 6.6 nM
IC50 ([6]; Homo sapiens, SW480, 72 h): 24.2 nM
IC50 ([7]; Homo sapiens, MCF7, 72 h): 5.19 nM
IC50 [8]: 3600 nM
IC50 ([9]; Homo sapiens, T84, 72 h): 5.73 nM
Activity [10]: Non-toxic
Activity [11]: Non-toxic
IC50 ([12]; Homo sapiens, SW48, 72 h): 12.1 nM

COc1ccc([C@@H]2[C@H](O)C(=O)N2c2cc(OC)c(OC)c(OC)c2)cc1O (racemic)
IC50 ([1]; Homo sapiens, HuTu80, 72 h): 28.8 nM
Activity [3]: Active

COc1ccc([C@H]2[C@H](O)C(=O)N2c2cc(OC)c(OC)c(OC)c2)cc1O (racemic) [listing 1 of 2 here]
IC50 ([4]; sk-n-be): 4.2 nM
IC50 ([1]; hutu80): 13.4 nM
IC50 ([5]; sw-620): 13.6 nM
IC50 ([6]; Homo sapiens, SW480, 72 h): 22.1 nM
IC50 ([7]; Homo sapiens, MCF7, 72 h): 6.14 nM
IC50 [8]: 3800 nM
IC50 ([9]; t84): 45.4 nM
IC50 ([12]; Homo sapiens, SW48, 72 h): 15.2 nM

COc1ccc(N2C(=O)[C@@H](O)[C@H]2c2cc(OC)c(OC)c(OC)c2)cc1O (racemic)
IC50 ([1]; Homo sapiens, HuTu80, 72 h): 2550 nM
Activity [3]: Active

COc1ccc(N2C(=O)[C@@H](O)[C@@H]2c2cc(OC)c(OC)c(OC)c2)cc1O (racemic)
IC50 ([1]; Homo sapiens, HuTu80, 72 h): 406 nM
Activity [3]: Active

COc1ccc([C@H]2[C@H](O)C(=O)N2c2cc(OC)c(OC)c(OC)c2)cc1O (racemic) [listing 2 of 2 here]
Activity [13]: Active
Activity [14]: Active
Activity [15]: tde
Activity [3]: Active
Activity [16]: 32.7%
Activity [17]: Active
Activity [18]: Active
Activity [19]: Active
Activity [20]: Active
Activity [21]: inactive
Activity [22]: Active
Activity [23]: Active
Activity [24]: inactive
Activity [25]: 22.9%

COc1ccc([C@H]2[C@H](O)C(=O)N2c2cc(OC)cc(OC)c2)cc1 (racemic) [listing 2 of 2 here]
Activity [13]: Active
Activity [14]: Active
Activity [15]: tde
Activity [3]: Active
Activity [16]: 35%
Activity [17]: Active
Activity [18]: Active
Activity [19]: Active
Activity [20]: Active
Activity [21]: inactive
Activity [22]: Active
Activity [23]: Active
Activity [24]: inactive
Activity [25]: 28.5%

COc1ccc([C@H]2[C@H](O)C(=O)N2c2cc(OC)cc(OC)c2)cc1 (stereo in doubt; (+))
IC50 ([4]; sk-n-be): 1.12 nM
IC50 ([1]; hutu80): 8.02 nM
IC50 ([5]; sw-620): 8.58 nM
IC50 ([6]; sw480): 16.7 nM
IC50 ([7]; mcf7): 4.01 nM
IC50 [8]: 1300 nM
IC50 ([9]; t84): 6.77 nM
IC50 ([12]; sw48): 11.1 nM

COc1ccc([C@H]2[C@H](O)C(=O)N2c2cc(OC)c(OC)c(OC)c2)cc1O (stereo in doubt; (+))
IC50 ([4]; sk-n-be): 1.32 nM
IC50 ([1]; hutu80): 3.05 nM
IC50 ([5]; sw-620): 3.37 nM
IC50 ([6]; sw480): 12.5 nM
IC50 ([7]; mcf7): 4.47 nM
IC50 [8]: 1610 nM
IC50 ([9]; t84): 20.3 nM
Activity [10]: Non-toxic
Activity [11]: Non-toxic
IC50 ([12]; sw48): 9.81 nM

COc1ccc([C@H]2[C@H](O)C(=O)N2c2cc(OC)cc(OC)c2)cc1 (stereo in doubt; (-))
IC50 ([1]; hutu80): 83.5 nM

COc1ccc([C@H]2[C@H](O)C(=O)N2c2cc(OC)c(OC)c(OC)c2)cc1O (stereo in doubt; (-))
IC50 ([1]; hutu80): 590 nM

COc1ccc(/C=C\c2cc(OC)c(OC)c(OC)c2)cc1O [COMBRETASTATIN A4]
IC50 ([4]; Homo sapiens, SK-N-BE, 72 h): 0.58 nM
IC50 ([1]; Homo sapiens, HuTu80, 72 h): 1.37 nM
Activity [3]: Active
IC50 ([5]; Homo sapiens, SW-620, 72 h): 1.52 nM
IC50 ([6]; Homo sapiens, SW480, 72 h): 3.63 nM
Activity [16]: 34%
Activity [17]: Active
IC50 ([7]; Homo sapiens, MCF7, 72 h): 1.11 nM
Activity [18]: Active
Activity [19]: Active
Activity [25]: 24.6%
IC50 ([9]; Homo sapiens, T84, 72 h): 23.4 nM
IC50 ([12]; Homo sapiens, SW48, 72 h): 3.32 nM
